Test results taken from ChEMBL document CHEMBL2396655, “Design, synthesis, and biological evaluation of (E)-N-aryl-2-arylethenesulfonamide analogues as potent and orally bioavailable microtubule-targeted anticancer agents” (J Med Chem, 2013).
Converted amounts (≈) assume the structure as drawn. The source made the active and inactive calls. The rule behind the calls is not given here.

Tests used:
Plasma = assay: Plasma protein binding in dog at 10 to 50 uM by equilibrium dialysis; format: ADME, cell-free, Canis lupus familiaris
MIA PaCa-2 = assay: Antitumor activity against human MIAPaCa2 cells assessed as inhibition of anchorage-independent growth after 3 weeks by NBT staining-based soft agar assay; format: functional, cell-based
Summary of the method: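 MIA-PaCa-2 cells (1.0×10⁵) in growth medium with compound were mixed into 0.4% Noble top agar over a 0.8% bottom layer. Each concentration was plated in triplicate. Plates were incubated 3 weeks at 37 °C, 5% CO₂, then stained with 0.05% nitroblue tetrazolium for 48 h and photographed.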

Bos taurus = species on record: Bos taurus; assay: Inhibition of bovine brain tubulin assessed as destabilization of microtubule polymerization at 10 uM over 40 mins by spectrophotometric analysis
Summary of the method: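 Purified bovine brain tubulin was incubated at 37 °C with 10 μM compound, DMSO or reference agents. Polymerization was followed as rising absorbance at 340 nm over 40 min. Data are representative of three independent experiments.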

[1] = Growth inhibition of multidrug-resistant human MES-SA/Dx5 cells; format: functional
Tubulin = Tubulin (Sus scrofa, UniProt P02554+P02550); assay: Competitive binding affinity to pig brain tubulin colchicine binding site after 1 hr by mass spectrophotometric analysis in presence of colchicine; format: tissue-based
Summary of the method: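 Porcine brain tubulin (1.0 mg/mL) in PIPES 80 mM, MgCl₂ 2 mM, EGTA 0.5 mM, pH 6.9, at 37 °C. Competitor was 0.1–100 μM for 1 h. Unbound ligand in the 30 kDa ultrafiltrate was measured by MS. Runs were in triplicate; IC50 came from a Hill fit.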

DU-145 [2] = assay: Mitotoic arrest in human DU145 cells assessed as presence of micronucleated cells at 25 nM after 24 hrs by FITC and propidium iodide staining-based confocal laser microscopic analysis; format: functional, cell-based
Summary of the method: (§1)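 DU145 cells grown on glass coverslips, exposed to 0.025 μM for 24 h, fixed in 4% paraformaldehyde, permeabilized in PBS with 10% FBS/0.1% Triton X-100, stained with FITC-conjugated anti-α-tubulin (DM1A, 1 h, 37 °C) and propidium iodide (1 μg/mL, 5 min), then imaged by confocal microscopy (60× objective, XYZ-sectioning); DMSO-treated cells as vehicle.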

Tubulin (Homo sapiens) [3] = molecular target: T1, Tubulin (Homo sapiens) (UniProt P68371+Q9H4B7+P0DPH7+P68366+Q13509+Q71U36+P04350+Q3ZCM7+P07437+P68363+Q9BQE3+Q6PEY2+Q13885+Q9BVA1+Q9BUF5); assay: Inhibition of tubulin polymerization in human DU145 cells at 10 to 50 nM pretreated with paclitaxel for 24 hrs followed by compound treatment for 4 hrs by Western blotting analysis; format: cell-based; conditions: DU-145
Summary of the method: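 DU145 cells were plated at 1.0×10⁴/well and treated for 24 h. Alternatively, cells were pretreated with paclitaxel for 24 h, then exposed to compound for 4 h. Cells were lysed in hypotonic buffer (1 mM MgCl₂, 2 mM EGTA, Tris pH 6.6, 0.5% NP40, protease inhibitors) and spun 10 min at 14,000 rpm. Pellet (polymerized) and supernatant (soluble) fractions were blotted for α-tubulin.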

DU-145 [4] = assay: Induction of apoptosis in human DU145 cells assessed as increase in PARP cleavage at 10 to 20 nM after 24 to 72 hrs by Western blotting analysis; format: functional, cell-based
Summary of the method: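 DU145 cells were plated at 1.0×10⁶ per plate and treated 24 h later with DMSO or increasing concentrations, then harvested at set time points. Cells were lysed in 0.1% Triton X-100 buffer with protease inhibitors. Equal protein was run on 10% SDS-PAGE, blotted with anti-PARP and detected with IRDye 800 secondary on Odyssey.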

2008 = assay: Growth inhibition of human 2008 cells; format: functional
A-431 = assay: Cytotoxicity against human A431 cells after 96 hrs by trypan blue exclusion assay; format: functional; conditions: A-431, 96 h
Summary of the method: (§2)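 Cells were grown in DMEM or RPMI with 10% FBS and plated at 2.5×10⁴ cells/well in 12-well dishes. Compounds were added 24 h later at various concentrations. After 96 h, viable cells were counted by trypan blue exclusion from duplicate wells. Results are the mean of two independent experiments.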

DU-145 [5] = assay: Induction of apoptosis in human DU145 cells assessed as caspase activation at 10 to 20 nM after 24 to 72 hrs by Western blotting analysis; format: functional, cell-based
[6] = Solubility of the compound in PBS by nephelometric analysis; format: physicochemical
Summary of the method: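 Aqueous solubility in PBS was measured by nephelometry; the limit of complete solubility was taken as the concentration giving a statistical increase of light scattering over blank.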

Mus musculus [7] = assay: AUC in ICR mouse at 5 mg/kg, po by LC-MS/MS analysis; format: ADME, organism-based, Plasma; design: dose 5 mg/kg, route oral; conditions: in vivo
Summary of the method: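 Male ICR mice, 6–8 weeks old, N=3 per group. Single 5 mg/kg dose in NMP:PEG300:water (1:4:5 v/v), given as IV bolus or oral gavage. Serial arterial blood was drawn through a carotid cannula at 2–360 min. Plasma was protein-precipitated with acetonitrile containing internal standard and assayed by LC/MS/MS. Parameters were derived by noncompartmental analysis.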

Tubulin (Homo sapiens) [8] = molecular target: T1, Tubulin (Homo sapiens); assay: Inhibition of tubulin polymerization in human DU145 cells after 24 hrs by Western blotting analysis; format: cell-based; conditions: DU-145
DU-145 [9] = assay: Mitotoic arrest in human DU145 cells assessed as complete depolymerization of microtubule cytoskeleton at 25 nM after 24 hrs by FITC and propidium iodide staining-based confocal laser microscopic analysis; format: functional, cell-based; summary of the method: as §1
Mus musculus [10] = assay: Oral bioavailability in ICR mouse at 5 mg/kg by LC-MS/MS analysis; format: ADME, organism-based; conditions: in vivo
Summary of the method: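 Male ICR mice, 6–8 weeks old (N=3 per group), with a carotid artery cannula implanted one day before dosing. Dosed at 5 mg/kg in NMP:PEG300:water (1:4:5) as an IV bolus or by oral gavage. Blood drawn at 2–360 min; plasma protein-precipitated with acetonitrile containing internal standard, assayed by LC/MS/MS; noncompartmental analysis.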

[11] = Cytotoxicity against human H80 cells after 96 hrs by trypan blue exclusion assay; format: functional; conditions: H80, 96 h; summary of the method: as §2
DU-145 [12] = assay: Mitotoic arrest in human DU145 cells assessed as complete loss of coordination in mitotic spindle assembly at 25 nM after 24 hrs by FITC and propidium iodide staining-based confocal laser microscopic analysis; format: functional, cell-based; summary of the method: as §1
DU-145 [13] = assay: Cell cycle arrest in human DU145 cells assessed as accumulation at G2/M phase after 24 hrs by propidium iodide staining-based FACS flow cytometric analysis; format: functional
Summary of the method: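 DU145 cells were plated at 1.0×10⁶ per dish in DMEM/10% FBS and treated 24 h later with increasing concentrations. After 24 h, attached and floating cells were pooled and fixed in ice-cold 70% ethanol for at least 24 h. Cells were stained with propidium iodide (50 μg/mL) plus RNase A for 30 min at 37 °C, then read on a FACScan with cell-cycle modelling.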

BT-474 = assay: Cytotoxicity against human BT474 cells after 96 hrs by trypan blue exclusion assay; format: functional; conditions: BT-474, 96 h; summary of the method: as §2
DU-145 [14] = assay: Cytotoxicity against human DU145 cells after 96 hrs by trypan blue exclusion assay; format: functional, cell-based; summary of the method: as §2

## COc1cc(OC)c(/C=C/S(=O)(=O)Nc2ccc(OC)c(N)c2)c(OC)c1
Plasma
  PPB: 98.48%
MIA PaCa-2
  inhibition: Dose-dependent effect
Bos taurus
  inhibition: Active
[1]
  GI50: 10 nM
Tubulin
  IC50: 3.68 µM
DU-145 [2]
  Activity: Active
Tubulin (Homo sapiens) [3]
  inhibition: Active
DU-145 [4]
  Activity: Active
2008
  GI50: 6 nM
A-431
  GI50: 5 nM
DU-145 [5]
  Activity: Active
[6]
  solubility kinetic: 62.5 µM (≈ 24.7 µg/mL)
Mus musculus [7]
  AUC: 0.7 µg·h/mL
Tubulin (Homo sapiens) [8]
  inhibition: Dose-dependent effect
DU-145 [9]
  Activity: Active
Mus musculus [10]
  F: 34%
[11]
  GI50: 4 nM
DU-145 [12]
  Activity: Active
DU-145 [13]
  Activity: Dose-dependent effect
BT-474
  GI50: 10 nM
DU-145 [14]
  Activity: Dose-dependent effect
DU-145 [14]; DU-145, 96 h
  IC50: 5 nM
